The values below come from ChEMBL document CHEMBL1138476 (J Med Chem, 2009).

The target in series [1] is T1, Corticotropin-releasing factor receptor 1 (Rattus norvegicus, UniProt P35353).
T1 sequence (P35353 whole entry): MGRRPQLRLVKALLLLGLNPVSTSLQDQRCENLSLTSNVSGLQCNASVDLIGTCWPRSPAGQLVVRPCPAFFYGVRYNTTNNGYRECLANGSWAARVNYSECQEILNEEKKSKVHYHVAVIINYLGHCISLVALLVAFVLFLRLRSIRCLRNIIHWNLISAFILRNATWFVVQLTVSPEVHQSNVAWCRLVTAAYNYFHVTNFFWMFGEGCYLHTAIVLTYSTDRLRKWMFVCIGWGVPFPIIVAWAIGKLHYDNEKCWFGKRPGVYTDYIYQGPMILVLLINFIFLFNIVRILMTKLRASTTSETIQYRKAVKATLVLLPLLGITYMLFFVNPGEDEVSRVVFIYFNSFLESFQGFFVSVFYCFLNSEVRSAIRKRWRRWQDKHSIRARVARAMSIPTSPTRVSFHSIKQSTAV
Nature of the series: Displacement of [125I]Tyro-rat/human CRF from CRF1 receptor in rat cortical membrane by gamma counting. The class given is cell membranes. The essentials: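 Binding to CRF receptors in rat cortical homogenate.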

The nature of series [2]: AUC in Beagle dog at 1 mg/kg, po by cassette dosing. The class given is ADME, organism-based, Canis lupus familiaris. On the set-up: dose 1 mg/kg, route oral. Particulars: plasma.
Series [3] is described as follows: Cmax in Beagle dog at 1 mg/kg, po by cassette dosing. The class given is ADME, organism-based, Canis lupus familiaris. Set-up: dose 1 mg/kg, route oral. Particulars: in vivo.
A short description of series [4]: Half life in Beagle dog at 1 mg/kg, po by cassette dosing. In kind it is ADME, organism-based, Canis lupus familiaris. Set-up: dose 1 mg/kg, route oral. Conditions: in vivo.
Series [5] deals with Rattus norvegicus. Nature of the series: Effect on gastrointestinal motility in fasted Sprague-Dawley rat assessed as distance of charcoal moved from stomach to cecum at 3 mg/kg, po (RVb= 42.1+/-1.8 %).
Series [6] deals with Rattus norvegicus. Nature of the series: Effect on gastrointestinal motility in fasted Sprague-Dawley rat assessed as distance of charcoal moved from stomach to cecum at 0.3 mg/kg, ip (RVb= 38.4+/-3.8 %). The class given is functional, Caecum. Conditions: route intraperitoneal.
In series [7] the test system is Rattus norvegicus. Nature of the series: Toxicity in rat assessed as time spent on rotarod at 10 mg/kg, po after 1 hr by rotarod test. The class given is organism-based. Set-up: dose 10 mg/kg, route oral. Conditions: in vivo. In a few lines: (§1)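 Rats, n = 8 per dose, dosed po in 0.25% Methocel 1 h before testing, at 0, 1.0, 3.0, 10, 30 and 100 mg/kg. Read-out is time on rotorod (s), mean ± SEM, compared with the vehicle (zero-dose) group.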
A general note: The rotarod test checks motor coordination on a turning rod.

Series [8] concerns Rattus norvegicus. Nature of the series: Toxicity in rat assessed as time spent on rotarod at 30 mg/kg, po after 1 hr by rotarod test. On the set-up: dose 30 mg/kg, route oral. In kind it is organism-based. Conditions: in vivo. The essentials: as §1
Series [9] deals with Rattus norvegicus. Nature of the series: Toxicity in rat assessed as total distance traveled at 30 mg/kg, po after 1 hr by spontaneous locomotor test. The class given is functional. The essentials:
(§2)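 Rat spontaneous locomotor activity test with oral dosing in 0.25% Methocel 1 h before testing, at doses up to 100 mg/kg. Values are mean ± SEM, with N rats per group, compared with the vehicle (zero-dose) group.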

Series [10] deals with Rattus norvegicus. Nature of the series: Toxicity in rat assessed as total distance traveled at 3 mg/kg, po after 1 hr by spontaneous locomotor test. Conditions: in vivo. On the set-up: dose 3 mg/kg, route oral. In kind it is organism-based. In a few lines:
as §2

Series [11] relates to Rattus norvegicus. Nature of the series: Toxicity in rat assessed as total distance traveled at 100 mg/kg, po after 1 hr by spontaneous locomotor test. In kind it is organism-based. On the set-up: dose 100 mg/kg, route oral. Particulars: in vivo. The essentials:
as §2

Series [12] has as its system Rattus norvegicus. Nature of the series: Toxicity in rat assessed as total distance traveled at 10 mg/kg, po after 1 hr by spontaneous locomotor test. The class given is functional. The essentials:
as §2

Series [13] has as its system Rattus norvegicus. Nature of the series: Toxicity in rat assessed as time spent on rotarod at 3 mg/kg, po after 1 hr by rotarod test. In kind it is organism-based. Set-up: dose 3 mg/kg, route oral. Particulars: in vivo. In a few lines: as §1

In [1], `COCCN(CCOC)c1nc(C)nc2c(-c3cnc(N(C)C)cc3C)c(C)nn12` registered a 50% inhibitory concentration (IC50) of 91.9 nM.
On the same count and under the same terms, next, `CCN(CC)c1nc(C)nc2c(-c3cnc(OC)cc3C)c(C)nn12`: 14.5 nM; `CCC(CC)Nc1nc(C)nc2c(-c3cnc(OC)cc3C)c(C)nn12`: 3 nM; `CCCCN(CCC)c1nc(C)nc2c(-c3ccc(OC)nc3C)c(C)nn12`: 2.4 nM.
`CCCN(C)c1nc(C)nc2c(-c3ccc(OC)nc3C)c(C)nn12` returned an IC50 in series [1] of 17.6 nM.
`CCCCN(C)c1nc(C)nc2c(-c3ccc(OC)nc3C)c(C)nn12` displayed an IC50 in series [1] of 8.1 nM.
Still for that read-out and setting: as for `COCCN(CCOC)c1nc(C)nc2c(-c3cnc(OC)cc3C)c(C)nn12`, the figure is 23.8 nM.
Regarding `CCCCN(CC)c1nc(C)nc2c(-c3ccc(OC)nc3C)c(C)nn12`, in series [1], the IC50 was 4.9 nM.
`COCCN(CCOC)c1nc(C)nc2c(-c3ccc(OC)nc3C)c(C)nn12` displayed an AUC in series [2] of 1.47 µM·h. In [3], this molecule had a maximum concentration (Cmax) of 275 nM. In [1], this molecule had a half-maximal inhibitory concentration (IC50) of 8.5 nM. In addition, the half-life in series [4] is 10.3 h.
Turning to `COCCNc1nc(C)nc2c(-c3c(C)cc(N(C)C)nc3C)c(C)nn12`, in [1], the concentration for half-maximal inhibition (IC50) is greater than 10000 nM.
In the case of `COCCN(CC1CC1)c1nc(C)nc2c(-c3ccc(OC)nc3C)c(C)nn12`, in [2], the area under the curve (AUC) was 1.73 µM·h. The same molecule had a maximum concentration (Cmax) in [3] of 314 nM. For the same molecule, in [1], the IC50 worked out at 3.1 nM. Besides, the half-life in [4] is 11.4 h.
In series [1], `CCCN(CC1CC1)c1nc(C)nc2c(-c3ccc(OC)nc3C)c(C)nn12` came in with an IC50 of 1.6 nM.
Molecule `CCC(CC)Nc1nc(C)nc2c(-c3ccc(OC)nc3C)c(C)nn12` returned an IC50 in [1] of 3.1 nM.
Consider `CCC(CC)Nc1nc(C)nc2c(-c3cnc(N(C)C)cc3C)c(C)nn12`, for which, in series [1], the concentration for half-maximal inhibition (IC50) is 24.8 nM.
Turning to `CCN(CC)c1nc(C)nc2c(-c3cnc(N(C)C)cc3C)c(C)nn12`, the concentration for half-maximal inhibition (IC50) in series [1] was 13.8 nM.
`CN1[C@@H]2CC[C@H]1C[C@@H](OC(=O)C(CO)c1ccccc1)C2` (mixture of isomers) [ATROPINE]: the Activity in the series on Rattus norvegicus [5] worked out at 27.5%.
Consider `C[N+](C)(C)CCOC(N)=O.[Cl-]` [CARBACHOL], for which the Activity in the series with Rattus norvegicus [6] is on record as 55.8%.
As for `CNC1=Nc2ccc(Cl)cc2C(c2ccccc2)=[N+]([O-])C1` [CHLORDIAZEPOXIDE], the Time with Rattus norvegicus [7] was found to be 128 s; in the series on Rattus norvegicus [8], 114 s; in the series on Rattus norvegicus [13], 227 s. In addition, the Activity in the series with Rattus norvegicus [9] was found to be 2162 cm; with Rattus norvegicus [10] it was 4624 cm; in the series on Rattus norvegicus [11] it was 1062 cm; in the series with Rattus norvegicus [12], 3981 cm.

For orientation: IC50 means the concentration that inhibits the measured activity by half. Usually AUC stands for concentration integrated over time. What is called Cmax is the maximum level reached in the sampled fluid or tissue. In general, half-life refers to the time in which the quantity being followed falls by half. A lower half-life goes with rapid decline.
